Article PMC4284021 (The Journal of Pharmacy and Pharmacology, 2014)
Values joined by “and” are separate entries in the source; they are usually repeats but may differ in a detail not shown here. Equal values may be shown once. “Also recorded” adds a separate entry of the source. Marks after values point to notes of the source that are not given here.

How the values were obtained:
[1] = target: T1, cholesteryl ester transfer protein (CETP) activity (Homo sapiens, UniProt P11597); assay: Serum CETP activity by fluorometric assay in healthy subjects; assay type: in vivo; conditions: for CETP activity: Mean % change from baseline (90% CI) / CETP activity: Mean % change vs placebo (90 % CI): trough (predose) day 14
T1 sequence (P11597 18-493): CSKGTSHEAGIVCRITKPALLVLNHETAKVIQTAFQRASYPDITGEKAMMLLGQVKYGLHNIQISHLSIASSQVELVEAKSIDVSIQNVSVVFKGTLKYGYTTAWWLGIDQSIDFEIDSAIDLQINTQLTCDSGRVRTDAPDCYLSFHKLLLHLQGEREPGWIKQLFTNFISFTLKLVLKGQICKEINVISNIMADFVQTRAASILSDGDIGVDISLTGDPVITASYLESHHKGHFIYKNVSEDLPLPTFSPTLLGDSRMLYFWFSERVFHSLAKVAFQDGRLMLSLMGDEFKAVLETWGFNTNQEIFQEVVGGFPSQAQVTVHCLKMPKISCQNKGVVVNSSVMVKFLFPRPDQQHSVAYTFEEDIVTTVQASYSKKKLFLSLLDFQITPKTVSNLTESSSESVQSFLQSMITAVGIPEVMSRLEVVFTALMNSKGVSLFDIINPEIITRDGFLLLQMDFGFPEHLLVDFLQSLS
Summary of the method: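 Serum was sampled at the pharmacokinetic time points, including pre-dose troughs, after once-daily oral dosing (10–600 mg) or placebo. CETP activity was measured by fluorometric assay and expressed as the maximum test-compound-inhibitable activity. Change from baseline was analysed with an Emax dose model (Hill coefficient 1, baseline covariate).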

[2] = system: CETP mass; assay: Serum CETP mass by sandwich ELISA in healthy subjects; assay type: in vivo, human; conditions: for CETP mass: Mean % change from baseline (90% CI) / CETP mass: Mean % change vs placebo (90 % CI): trough (predose) day 14
Summary of the method: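 CETP mass was measured in serum by sandwich ELISA. Samples were taken at baseline and on Days 2, 7 and 14 of once-daily oral dosing (10–600 mg) or placebo.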

[3] = system: HDL-C and LDL-C; assay: Emax model of plasma evacetrapib exposure; assay type: in vivo, human; conditions: model estimate (90% CI)
Summary of the method: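 Change from baseline in HDL-C and LDL-C on Day 14 was fitted against steady-state plasma AUC. AUC came from LC/MS/MS and non-compartmental analysis. Model: Emax, the maximal response, and EAUC50, the AUC giving 50% of the maximal response.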

[4] = AUC producing 50% of maximal response

## Cc1cc(C)c2c(c1)[C@@H](N(Cc1cc(C(F)(F)F)cc(C(F)(F)F)c1)c1nnn(C)n1)CCCN2C[C@H]1CC[C@H](C(=O)O)CC1 [evacetrapib]
[1]; 10 mg/day
  CETP activity: Mean % change from baseline (90% CI): −14.60 (−22.33, −6.87) %
  CETP activity: Mean % change vs placebo (90 % CI): −16.08 (−23.23, −8.94) ^*** %
[1]; 100 mg
  trough inhibition of CETP activity: 65%
[1]; 100 mg/day
  CETP activity: Mean % change from baseline (90% CI): −64.54 (−73.08, −56.00) %
  CETP activity: Mean % change vs placebo (90 % CI): −66.02 (−78.93, −53.11) ^*** %
[1]; 300 mg
  trough inhibition of CETP activity: 84%
[1]; 300 mg/day
  CETP activity: Mean % change from baseline (90% CI): −84.26 (−91.34, −77.18) %
  CETP activity: Mean % change vs placebo (90 % CI): −85.74 (−97.43, −74.05) ^*** %
[1]; 600 mg
  trough inhibition of CETP activity: 91% and 91.2%
[1]; 600 mg, after multiple doses
  inhibition of CETP activity compared with placebo: 93%
[1]; 600 mg/day
  CETP activity: Mean % change from baseline (90% CI): −91.18 (−99.71, −82.66) %
  CETP activity: Mean % change vs placebo (90 % CI): −92.66 (−104.92, −80.41) ^*** %
[1]; each dose group
  CETP activity after 2-week (336 h) washout: returned to levels at or near baseline; also recorded: returned to baseline levels
[2]; 10 mg/day
  CETP mass: Mean % change from baseline (90% CI): 20.18 (9.92, 30.45) %
  CETP mass: Mean % change vs placebo (90 % CI): 20.58 (11.28, 29.88) ^*** %
[2]; 100 mg/day
  CETP mass: Mean % change from baseline (90% CI): 95.77 (82.14, 109.41) %
  CETP mass: Mean % change vs placebo (90 % CI): 96.17 (76.37, 115.97) ^*** %
[2]; 300 mg/day
  CETP mass: Mean % change from baseline (90% CI): 131.72 (122.10, 141.34) %
  CETP mass: Mean % change vs placebo (90 % CI): 132.12 (115.85, 148.38) ^*** %
[2]; 600 mg/day
  CETP mass: Mean % change from baseline (90% CI): 145.34 (133.29, 157.39) %
  CETP mass: Mean % change vs placebo (90 % CI): 145.73 (128.99, 162.48) ^*** %
[2]; human, in vivo
  CETP mass approximately 2 weeks after the last dose: returned to levels at or near baseline; also recorded: returned to baseline
[3]; [4]
  EAUC50 for the HDL-C model: 4110 ng·h/mL
  EAUC50 for the LDL-C model: 582 (194 to 1810) ng · h/ml
[3]; after 14 days of dosing
  maximum theoretical change from baseline for HDL-C (Emax): 126%
  maximum theoretical change from baseline for LDL-C (Emax): −28.2%
